{"source": "ChEMBL document CHEMBL1154419", "about": "“Pharmacodynamic effects of telavancin against methicillin-resistant and methicillin-susceptible Staphylococcus aureus strains in the presence of human albumin or serum and in an in vitro kinetic model” (Antimicrob Agents Chemother, 2007)", "key": {"[1]": {"assay": "Ratio of AUC in in vitro kinetic model containing Mueller-Hinton broth and methicillin-susceptible Staphylococcus aureus ATCC 13709 to MIC for methicillin-susceptible Staphylococcus aureus ATCC 13709 in bacterial regrowth stage", "type": "functional"}, "Staphylococcus aureus [2]": {"tested_on": "Staphylococcus aureus", "assay": "Antibacterial activity against methicillin-susceptible Staphylococcus aureus ATCC 13709 assessed as change in bacterial burden at 1 mg/liter after 8 hrs", "type": "functional"}, "Staphylococcus aureus [3]": {"tested_on": "Staphylococcus aureus", "assay": "Antibacterial activity against methicillin-susceptible Staphylococcus aureus ATCC 13709 assessed as change in bacterial burden at 1 mg/liter after 4 hrs", "type": "functional"}, "Staphylococcus aureus [4]": {"tested_on": "Staphylococcus aureus", "assay": "Antibacterial activity against methicillin-resistant Staphylococcus aureus ATCC 33591 assessed as change in bacterial burden at 5 mg/liter after 4 hrs", "type": "functional", "in_short": "(§1)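 In vitro kinetic model: spinner flask with 0.45-μm filter and prefilter, stirred, M-H broth at 37°C, starting inoculum approx. 5 × 10⁵ CFU/ml. Single initial drug dose of 1.0 to 40 mg/liter, with flow set to give a half-life of approx. 8 h. Viable counts at 0, 2, 4, 6, 8, 12 and 24 h. Duplicate runs per strain and concentration.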"}, "Staphylococcus aureus [5]": {"tested_on": "Staphylococcus aureus", "assay": "Antibacterial activity against methicillin-susceptible Staphylococcus aureus ATCC 13709 assessed as change in bacterial burden at 5 mg/liter after 12 hrs", "type": "functional"}, "Staphylococcus aureus [6]": {"tested_on": "Staphylococcus aureus", "assay": "Antibacterial activity against methicillin-resistant Staphylococcus aureus ATCC 33591 assessed as bacterial killing at 0.5 to 50 times MIC after 24 hrs in presence of 50% human serum", "type": "functional, organism-based", "in_short": "(§2)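 Static time-kill in M-H broth, in M-H broth with 40 g/liter fatty-acid-free purified human albumin, or in M-H broth with inactivated 50% human serum. Inoculum approx. 5 × 10⁵ CFU/ml, drug at 0.5, 1, 2.5, 5, 10, 25 and 50× MIC, 37°C. Samples at 0, 3, 6, 12 and 24 h plated on blood agar, counted after 24 h. Detection limit 5 × 10¹ CFU/ml. Run in duplicate.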"}, "Staphylococcus aureus [7]": {"tested_on": "Staphylococcus aureus", "assay": "Antibacterial activity against methicillin-susceptible Staphylococcus aureus ATCC 13709 assessed as change in bacterial burden at 1 mg/liter after 6 hrs", "type": "functional"}, "[8]": {"assay": "Ratio of AUC in in vitro kinetic model containing Mueller-Hinton broth and methicillin-susceptible Staphylococcus aureus ATCC 13709 to MIC for methicillin-susceptible Staphylococcus aureus ATCC 13709 in bacterial killing stage", "type": "functional"}, "Staphylococcus aureus [9]": {"tested_on": "Staphylococcus aureus", "assay": "Antibacterial activity against methicillin-resistant Staphylococcus aureus ATCC 33591 assessed as change in bacterial burden at 2.5 mg/liter after 24 hrs", "type": "functional", "in_short": "as §1"}, "Staphylococcus aureus [10]": {"tested_on": "Staphylococcus aureus", "assay": "Antibacterial activity against methicillin-resistant Staphylococcus aureus ATCC 33591 assessed as change in bacterial burden at 2.5 mg/liter after 12 hrs", "type": "functional", "in_short": "as §1"}, "Staphylococcus aureus [11]": {"tested_on": "Staphylococcus aureus", "assay": "Antibacterial activity against methicillin-susceptible Staphylococcus aureus ATCC 13709 assessed as change in bacterial burden at 1 mg/liter after 12 hrs", "type": "functional", "in_short": "as §1"}, "Staphylococcus aureus [12]": {"tested_on": "Staphylococcus aureus", "assay": "Antibacterial activity against methicillin-resistant Staphylococcus aureus ATCC 33591 assessed as change in bacterial burden at 5 mg/liter after 6 hrs", "type": "functional", "in_short": "as §1"}, "Staphylococcus aureus [13]": {"tested_on": "Staphylococcus aureus", "assay": "Antibacterial activity against methicillin-resistant Staphylococcus aureus ATCC 33591 assessed as bacterial killing at 50 times MIC after 24 hrs in presence of human albumin", "type": "functional, organism-based", "in_short": "as §2"}, "Staphylococcus aureus [14]": {"tested_on": "Staphylococcus aureus", "assay": "Antibacterial activity against methicillin-susceptible Staphylococcus aureus ATCC 13709 assessed as change in bacterial burden at 10 mg/liter after 24 hrs", "type": "functional", "in_short": "as §1"}, "Staphylococcus aureus [15]": {"tested_on": "Staphylococcus aureus", "assay": "Antibacterial activity against methicillin-susceptible Staphylococcus aureus ATCC 13709 in MH-broth", "type": "functional, organism-based"}, "Staphylococcus aureus [16]": {"tested_on": "Staphylococcus aureus", "assay": "Antibacterial activity against methicillin-susceptible Staphylococcus aureus ATCC 13709 assessed as change in bacterial burden at 20 mg/liter after 24 hrs", "type": "functional"}, "Staphylococcus aureus [17]": {"tested_on": "Staphylococcus aureus", "assay": "Antibacterial activity against methicillin-susceptible Staphylococcus aureus ATCC 13709 after 18 to 24 hrs by macrodilution technique", "type": "functional", "in_short": "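Broth macrodilution per CLSI, run in triplicate on separate occasions. Twofold serial drug dilutions in broth, inoculum approx. 5 × 10⁵ CFU/ml, 37°C for 18 to 24 h. MIC taken as the lowest concentration with no visible growth.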"}, "Staphylococcus aureus [18]": {"tested_on": "Staphylococcus aureus", "assay": "Antibacterial activity against methicillin-susceptible Staphylococcus aureus ATCC 13709 assessed as change in bacterial burden at 2.5 mg/liter after 8 hrs", "type": "functional"}, "Staphylococcus aureus [19]": {"tested_on": "Staphylococcus aureus", "assay": "Antibacterial activity against methicillin-susceptible Staphylococcus aureus ATCC 13709 assessed as change in bacterial burden at 20 mg/liter after 12 hrs", "type": "functional"}, "Staphylococcus aureus [20]": {"tested_on": "Staphylococcus aureus", "assay": "Antibacterial activity against methicillin-susceptible Staphylococcus aureus ATCC 13709 assessed as change in bacterial burden at 2.5 mg/liter after 12 hrs", "type": "functional"}, "Staphylococcus aureus [21]": {"tested_on": "Staphylococcus aureus", "assay": "Antibacterial activity against methicillin-susceptible Staphylococcus aureus ATCC 13709 assessed as bacterial killing at 50 times MIC after 24 hrs in presence of human albumin", "type": "functional, organism-based"}, "Staphylococcus aureus [22]": {"tested_on": "Staphylococcus aureus", "assay": "Antibacterial activity against methicillin-susceptible Staphylococcus aureus ATCC 13709 assessed as change in bacterial burden at 2.5 mg/liter after 2 hrs", "type": "functional"}, "Staphylococcus aureus [23]": {"tested_on": "Staphylococcus aureus", "assay": "Antibacterial activity against methicillin-susceptible Staphylococcus aureus ATCC 13709 assessed as change in bacterial burden at 2.5 mg/liter after 6 hrs", "type": "functional"}, "Staphylococcus aureus [24]": {"tested_on": "Staphylococcus aureus", "assay": "Antibacterial activity against methicillin-resistant Staphylococcus aureus ATCC 33591 assessed as change in bacterial burden at 20 mg/liter after 2 hrs", "type": "functional", "in_short": "as §1"}, "Staphylococcus aureus [25]": {"tested_on": "Staphylococcus aureus", "assay": "Antibacterial activity against methicillin-susceptible Staphylococcus aureus ATCC 13709 assessed as change in bacterial burden at 40 mg/liter after 4 hrs", "type": "functional"}, "Staphylococcus aureus [26]": {"tested_on": "Staphylococcus aureus", "assay": "Antibacterial activity against methicillin-susceptible Staphylococcus aureus ATCC 13709 assessed as bacterial regrowth at 40 mg/liter Cmax", "type": "functional, organism-based"}, "Staphylococcus aureus [27]": {"tested_on": "Staphylococcus aureus", "assay": "Antibacterial activity against methicillin-susceptible Staphylococcus aureus ATCC 13709 assessed as change in bacterial burden at 40 mg/liter after 6 hrs", "type": "functional"}, "Staphylococcus aureus [28]": {"tested_on": "Staphylococcus aureus", "assay": "Antibacterial activity against methicillin-susceptible Staphylococcus aureus ATCC 13709 assessed as bacterial regrowth at 0.25 times MIC", "type": "functional, organism-based", "in_short": "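Static time-kill in cation-supplemented M-H broth, inoculum ~5 × 10⁵ CFU/ml, 37°C; samples at 0, 3, 6, 12 and 24 h plated on blood agar for viable counts (detection limit 5 × 10¹ CFU/ml); duplicate runs.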"}, "Staphylococcus aureus [29]": {"tested_on": "Staphylococcus aureus", "assay": "Antibacterial activity against methicillin-susceptible Staphylococcus aureus ATCC 13709 assessed as change in bacterial burden at 2.5 mg/liter after 4 hrs", "type": "functional"}, "Staphylococcus aureus [30]": {"tested_on": "Staphylococcus aureus", "assay": "Antibacterial activity against methicillin-resistant Staphylococcus aureus ATCC 33591 assessed as change in bacterial burden at 10 mg/liter after 12 hrs", "type": "functional", "in_short": "as §1"}, "Staphylococcus aureus [31]": {"tested_on": "Staphylococcus aureus", "assay": "Antibacterial activity against methicillin-resistant Staphylococcus aureus ATCC 33591 assessed as bacterial killing at 10 times MIC after 24 hrs in MH-broth", "type": "functional, organism-based", "in_short": "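Strain diluted in M-H broth to approx. 10⁵ CFU/ml and grown 6 h into log phase, then split. Broth tubes got drug at 10× MIC directly. PBS tubes were transferred to PBS and held 3 h more, then dosed at 10× MIC. Growth controls were run in each medium. Viable counts at 0, 3, 6, 9, 12 and 24 h. Run in duplicate.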"}, "Staphylococcus aureus [32]": {"tested_on": "Staphylococcus aureus", "assay": "Antibacterial activity against methicillin-susceptible Staphylococcus aureus ATCC 13709 assessed as change in bacterial burden at 10 mg/liter after 4 hrs", "type": "functional"}}, "note": "Calls of active or inactive are those of the source. No cut-off for these calls is given here.", "data": [{"smiles": "CCCCCCCCCCNCCN[C@@]1(C)C[C@H](O[C@H]2[C@H](Oc3c4cc5cc3Oc3ccc(cc3Cl)[C@@H](O)[C@@H](NC(=O)[C@@H](CC(C)C)NC)C(=O)N[C@@H](CC(N)=O)C(=O)N[C@H]5C(=O)N[C@H]3C(=O)N[C@H](C(=O)N[C@H](C(=O)O)c5cc(O)c(CNCP(=O)(O)O)c(O)c5-c5cc3ccc5O)[C@H](O)c3ccc(c(Cl)c3)O4)O[C@H](CO)[C@@H](O)[C@@H]2O)O[C@@H](C)[C@H]1O", "note": "[TELAVANCIN]", "values": [{"measurement": "Activity", "setting": "[1]", "value": "inactive"}, {"measurement": "deltalog10CFU/ml", "setting": "Staphylococcus aureus [2]", "value": -2.6}, {"measurement": "deltalog10CFU/ml", "setting": "Staphylococcus aureus [3]", "value": -1.3}, {"measurement": "deltalog10CFU/ml", "setting": "Staphylococcus aureus [4]", "value": -2.1}, {"measurement": "deltalog10CFU/ml", "setting": "Staphylococcus aureus [5]", "value": -4.7}, {"measurement": "Activity", "setting": "Staphylococcus aureus [6]", "value": "Active"}, {"measurement": "deltalog10CFU/ml", "setting": "Staphylococcus aureus [7]", "value": -2}, {"measurement": "RatioAUC/MIC", "setting": "[8]", "value": 404}, {"measurement": "deltalog10CFU/ml", "setting": "Staphylococcus aureus [9]", "value": -3.6}, {"measurement": "deltalog10CFU/ml", "setting": "Staphylococcus aureus [10]", "value": -4.2}, {"measurement": "deltalog10CFU/ml", "setting": "Staphylococcus aureus [11]", "value": -2.6}, {"measurement": "deltalog10CFU/ml", "setting": "Staphylococcus aureus [12]", "value": -3.1}, {"measurement": "Activity", "setting": "Staphylococcus aureus [13]", "value": "Active"}, {"measurement": "deltalog10CFU/ml", "setting": "Staphylococcus aureus [14]", "value": -4.5}, {"measurement": "Activity", "setting": "Staphylococcus aureus [15]", "value": "Dose-dependent effect"}, {"measurement": "deltalog10CFU/ml", "setting": "Staphylococcus aureus [16]", "value": -4.6}, {"measurement": "MIC", "setting": "Staphylococcus aureus [17]", "value": 1, "unit": "µg/mL"}, {"measurement": "deltalog10CFU/ml", "setting": "Staphylococcus aureus [18]", "value": -3.4}, {"measurement": "deltalog10CFU/ml", "setting": "Staphylococcus aureus [19]", "value": -4.6}, {"measurement": "deltalog10CFU/ml", "setting": "Staphylococcus aureus [20]", "value": -4.7}, {"measurement": "Activity", "setting": "Staphylococcus aureus [21]", "value": "Active"}, {"measurement": "deltalog10CFU/ml", "setting": "Staphylococcus aureus [22]", "value": -1.1}, {"measurement": "deltalog10CFU/ml", "setting": "Staphylococcus aureus [23]", "value": -2.6}, {"measurement": "deltalog10CFU/ml", "setting": "Staphylococcus aureus [24]", "value": -1}, {"measurement": "deltalog10CFU/ml", "setting": "Staphylococcus aureus [25]", "value": -2.8}, {"measurement": "Activity", "setting": "Staphylococcus aureus [26]", "value": "Active"}, {"measurement": "deltalog10CFU/ml", "setting": "Staphylococcus aureus [27]", "value": -4.7}, {"measurement": "Activity", "setting": "Staphylococcus aureus [28]", "value": "Active"}, {"measurement": "deltalog10CFU/ml", "setting": "Staphylococcus aureus [29]", "value": -1.6}, {"measurement": "deltalog10CFU/ml", "setting": "Staphylococcus aureus [30]", "value": -5.1}, {"measurement": "Activity", "setting": "Staphylococcus aureus [31]", "value": "Active"}, {"measurement": "deltalog10CFU/ml", "setting": "Staphylococcus aureus [32]", "value": -2.4}]}]}
